The values that follow come from PubChem BioAssay AID2539 (The Scripps Research Institute Molecular Screening Center, 2010).

The structures appear in SMILES notation. Activity calls are given as the source filed them.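 Rule for the calls: active = at least 50% inhibition of the cell reactive oxygen species light signal; inactive = the rest.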

Holding throughout (assay): inhibition of NOX2, NOX3, NOX4 ROS production, late-stage follow-up, selectivity assay for NOX1 inhibitor project, cell-based, HEK293 transfected, luminol chemiluminescence, powder samples (AID 2539)
The target of assay [1] is NADPH oxidase 2 (Homo sapiens) (UniProt P04839). As to conditions: HEK293 transfected NOX2/3/4, luminol ROS chemiluminescence; NOX2; at 10 µM; stronger effect = higher value. An outline of the steps: (§1)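 Assay system: Transfected HEK/293 cells expressing NOX2, NOX3 or NOX4 | Times: Compounds added 16 h post-transfection, 2 h before probe | Signal: Luminol/HRP chemiluminescence reporting cellular ROS | Dosing: Single compound dose of 10 µM | Also added: Luminol with horseradish peroxidase as ROS probe | Replication: Triplicate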

Assay [2] deals with NADPH oxidase 4 (Homo sapiens) (UniProt Q9NPH5). As to conditions: HEK293 transfected NOX2/3/4, luminol ROS chemiluminescence; NOX4; at 10 µM; stronger effect = higher value. An outline of the steps: as §1
The target of assay [3] is NADPH oxidase 3 (Homo sapiens) (UniProt Q9HBY0). As to conditions: HEK293 transfected NOX2/3/4, luminol ROS chemiluminescence; NOX3; at 10 µM; stronger effect = higher value. An outline of the steps: as §1
Sequence of NADPH oxidase 3 (Homo sapiens) (Q9HBY0 whole entry, looked up): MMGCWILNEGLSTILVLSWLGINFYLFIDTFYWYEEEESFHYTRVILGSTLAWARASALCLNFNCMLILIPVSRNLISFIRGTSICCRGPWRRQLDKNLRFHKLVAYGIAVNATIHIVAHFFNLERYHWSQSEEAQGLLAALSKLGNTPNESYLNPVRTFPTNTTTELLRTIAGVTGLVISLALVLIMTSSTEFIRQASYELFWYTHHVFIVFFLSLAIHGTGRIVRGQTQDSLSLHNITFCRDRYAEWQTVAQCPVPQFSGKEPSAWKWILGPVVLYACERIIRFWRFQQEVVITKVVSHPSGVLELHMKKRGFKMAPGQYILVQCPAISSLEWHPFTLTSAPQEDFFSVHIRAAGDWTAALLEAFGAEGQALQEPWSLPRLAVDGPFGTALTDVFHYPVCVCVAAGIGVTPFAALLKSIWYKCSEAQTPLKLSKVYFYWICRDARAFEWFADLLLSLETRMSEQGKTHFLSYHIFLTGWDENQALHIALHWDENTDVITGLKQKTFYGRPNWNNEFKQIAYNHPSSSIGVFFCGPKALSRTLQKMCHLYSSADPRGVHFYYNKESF

Sequence of NADPH oxidase 4 (Homo sapiens) (Q9NPH5 whole entry, looked up): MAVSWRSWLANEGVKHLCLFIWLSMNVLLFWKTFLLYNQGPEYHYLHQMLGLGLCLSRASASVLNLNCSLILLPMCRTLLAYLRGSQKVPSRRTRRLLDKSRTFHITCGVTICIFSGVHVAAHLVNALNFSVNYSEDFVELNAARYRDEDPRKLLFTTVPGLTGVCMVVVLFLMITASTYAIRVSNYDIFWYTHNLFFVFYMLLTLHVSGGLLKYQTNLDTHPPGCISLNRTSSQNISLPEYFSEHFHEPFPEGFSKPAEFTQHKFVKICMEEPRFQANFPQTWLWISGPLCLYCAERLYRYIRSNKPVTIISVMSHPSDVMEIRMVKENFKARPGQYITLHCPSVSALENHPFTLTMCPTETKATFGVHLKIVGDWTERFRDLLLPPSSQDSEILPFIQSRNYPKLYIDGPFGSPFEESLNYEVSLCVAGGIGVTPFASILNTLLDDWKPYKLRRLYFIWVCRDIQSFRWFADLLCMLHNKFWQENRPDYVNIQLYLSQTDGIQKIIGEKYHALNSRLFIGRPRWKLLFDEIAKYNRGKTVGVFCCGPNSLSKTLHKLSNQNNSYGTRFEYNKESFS
Sequence of NADPH oxidase 2 (Homo sapiens) (P04839 whole entry, looked up): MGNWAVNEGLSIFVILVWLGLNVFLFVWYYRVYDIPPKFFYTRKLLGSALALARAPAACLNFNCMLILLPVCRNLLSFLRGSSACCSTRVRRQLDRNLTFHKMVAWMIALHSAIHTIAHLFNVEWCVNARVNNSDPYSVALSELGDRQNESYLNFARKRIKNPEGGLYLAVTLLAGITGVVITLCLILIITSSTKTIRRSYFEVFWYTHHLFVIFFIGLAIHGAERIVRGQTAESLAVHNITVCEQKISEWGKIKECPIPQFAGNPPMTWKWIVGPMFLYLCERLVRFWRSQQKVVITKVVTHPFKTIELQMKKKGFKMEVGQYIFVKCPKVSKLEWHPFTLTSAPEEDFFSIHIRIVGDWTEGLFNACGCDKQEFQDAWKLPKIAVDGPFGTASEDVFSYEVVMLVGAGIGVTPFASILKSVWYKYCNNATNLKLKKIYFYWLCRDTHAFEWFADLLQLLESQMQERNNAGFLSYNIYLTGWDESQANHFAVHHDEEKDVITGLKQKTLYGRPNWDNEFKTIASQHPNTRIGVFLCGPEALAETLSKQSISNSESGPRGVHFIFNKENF

For `O=C(Oc1ccccc1N1CCCCC1)c1sc2ccccc2c1Cl`, the inhibition in assay [1] was -3% (inactive); in assay [2], 3% (inactive); in assay [3], 3% (inactive).

`COc1cc(-c2nc(-c3ccccc3)c(-c3ccccc3)[nH]2)ccc1O`: the inhibition in assay [1] was -7% (inactive); in assay [2], 61%; in assay [3] it was 61%.

Consider `CN(C)c1ccc(/C=N/Nc2c(Cl)cncc2Cl)cc1`, for which the inhibition is 19% (inactive) in assay [1], 3% (inactive) in assay [2] and 3% (inactive) in assay [3].

`c1ccc2c(c1)Nc1nc3ccccc3nc1N2`: the inhibition is 2% (inactive) in assay [1], -24% (inactive) in assay [2] and -24% (inactive) in assay [3].

Consider `FC(F)(F)c1ccc2c(c1)Nc1ccccc1S2`, for which the inhibition in assay [1] is 20% (inactive); in assay [2], 10% (inactive); in assay [3] it was 10% (inactive).

On to `CN(C)c1ccc(NC(=O)Nc2ccc(OCc3ccccc3)cc2)cc1`, for which the inhibition in assay [1] was 32% (inactive); in assay [2], 52%; in assay [3] it was 52%.

With `Cc1cc(Cl)ccc1NC(=S)NNC(=S)Nc1ccc(F)cc1`, the figures for the inhibition in assay [1], in assay [2] and in assay [3] were 6% (inactive), 25% (inactive) and 25% (inactive), respectively.

In general, inhibition refers to the change of the read-out against control, counted positive when it falls.
